In brackets after ≈: the same amount, converted by molar mass.
What was measured:
[1] = target: T1, Fatty-acid amide hydrolase 1 (Rattus norvegicus, UniProt P97612); assay: Apparent inhibition of rat FAAH using AMCAA as substrate after 30 mins by fluorescence assay
T1 sequence (P97612 whole entry): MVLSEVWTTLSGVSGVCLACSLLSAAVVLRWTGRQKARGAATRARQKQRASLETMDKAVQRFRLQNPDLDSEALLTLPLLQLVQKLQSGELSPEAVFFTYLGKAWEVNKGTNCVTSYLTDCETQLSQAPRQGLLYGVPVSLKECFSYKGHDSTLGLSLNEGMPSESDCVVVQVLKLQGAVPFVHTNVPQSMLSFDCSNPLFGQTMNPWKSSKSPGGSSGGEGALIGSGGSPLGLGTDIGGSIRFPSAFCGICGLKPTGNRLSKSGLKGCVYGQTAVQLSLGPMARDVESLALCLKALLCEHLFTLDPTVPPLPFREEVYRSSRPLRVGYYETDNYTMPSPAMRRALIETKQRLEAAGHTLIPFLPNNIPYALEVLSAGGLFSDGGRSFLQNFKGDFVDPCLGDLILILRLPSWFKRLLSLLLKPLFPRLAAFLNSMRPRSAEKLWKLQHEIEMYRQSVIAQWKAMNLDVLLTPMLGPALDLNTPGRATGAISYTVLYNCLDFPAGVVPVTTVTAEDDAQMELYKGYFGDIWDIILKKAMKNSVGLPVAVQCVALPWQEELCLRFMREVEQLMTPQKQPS
In short: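 Rat FAAH enzyme fraction (125–250 ng final) was reacted with AMCAA substrate across a range of compound concentrations at 37 °C. Buffer: 125 mM Tris-HCl pH 9.0, 1 mM EDTA, 0.4 mM HEPES, 0.2% glycerol, 0.02% Triton X-100, 0.3% fatty acid free BSA. Fluorescence read at ex 355/em 460 nm, scaled to solvent (100%) and zero-time (0%). IC50 determined at a 30 min reaction.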

Mus musculus = assay: Analgesic activity in ICR mouse assessed as inhibition of acetic acid-induced writhing at 10 mg/kg, po pretreated for 60 mins followed by acetic acid-challenge measured for 20 mins relative to control; type: functional
In short: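 Mice received compound po at 10 mg/kg as a suspension in 0.5% methylcellulose (10 mL/kg). After 60 min, 0.6% (v/v) acetic acid (10 mL/kg) was given ip. Each mouse was then placed alone in an observation chamber. Treated mice were compared with vehicle-treated mice by Student's t-test.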

[2] = Solubility of the compound in aqueous buffer at pH 6.8 by HPLC analysis; type: physicochemical
In short: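 Small volumes of compound DMSO solution were added to aqueous buffer at pH 6.8 and incubated. Precipitate was removed by filtration, and the filtrate concentration was measured by HPLC.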

[3] = target: T2, Fatty-acid amide hydrolase 1 (Homo sapiens, UniProt O00519); assay: Apparent inhibition of human FAAH expressed in CHOK1 cells using AMCAA as substrate after 30 mins by fluorescence assay; type: cell-based, CHO-K1
T2 sequence (O00519 whole entry): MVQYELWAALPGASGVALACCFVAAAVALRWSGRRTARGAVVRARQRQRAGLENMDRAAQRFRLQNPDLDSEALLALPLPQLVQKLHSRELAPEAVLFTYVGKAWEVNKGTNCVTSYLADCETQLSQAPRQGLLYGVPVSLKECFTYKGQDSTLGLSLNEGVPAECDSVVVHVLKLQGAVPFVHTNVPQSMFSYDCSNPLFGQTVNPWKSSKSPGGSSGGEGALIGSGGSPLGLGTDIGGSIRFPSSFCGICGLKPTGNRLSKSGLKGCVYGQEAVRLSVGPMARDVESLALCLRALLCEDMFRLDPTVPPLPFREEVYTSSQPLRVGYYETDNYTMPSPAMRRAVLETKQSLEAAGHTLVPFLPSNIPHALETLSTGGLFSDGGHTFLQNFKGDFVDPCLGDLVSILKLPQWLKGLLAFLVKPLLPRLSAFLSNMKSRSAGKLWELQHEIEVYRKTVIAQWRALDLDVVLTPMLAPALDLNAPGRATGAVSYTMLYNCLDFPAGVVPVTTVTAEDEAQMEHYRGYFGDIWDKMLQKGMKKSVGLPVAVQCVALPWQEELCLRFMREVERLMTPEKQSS
In short: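 Enzyme source: CHO-K1 cells stably expressing human FAAH cloned from a human brain library, grown in Ham's F-12 with 10% FBS and 800 µg/mL G418, then homogenized in 10 mM Tris, 1 mM EDTA, 10 mM MgCl2. Fraction (125–250 ng final) was incubated with AMCAA at 37 °C in Tris-HCl pH 9.0 buffer with BSA. Fluorescence read at ex 355/em 460 nm; solvent = 100%, zero-time count = 0%. IC50 from a 30 min reaction.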

Brain [4] = assay: AUC in rat brain at 3 mg/kg, po by LC/MS/MS analysis; type: ADME, organism-based; set-up: dose 3 mg/kg, route oral; conditions: in vivo
In short: (§1)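 Rats given single oral doses of 0.03, 0.3 or 3 mg/kg as a suspension in 0.5% methylcellulose. Brain drug levels were measured by LC/MS/MS over time, and AUC is reported in ng h/g. Each value is the mean of n = 3.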

Brain [5] = assay: AUC in rat brain at 0.3 mg/kg, po by LC/MS/MS analysis; type: ADME, organism-based; set-up: dose 0.3 mg/kg, route oral; conditions: in vivo; in short: as §1
Brain [6] = assay: AUC in rat brain at 0.03 mg/kg, po by LC/MS/MS analysis; type: ADME, organism-based; set-up: dose 0.03 mg/kg, route oral; conditions: in vivo; in short: as §1
Rattus norvegicus [7] = assay: Analgesic activity in po dosed Sprague-Dawley rat complete Freund's adjuvant-induced inflammatory pain model assessed as attenuation of tactile allodynia administered for 5 days measured 4 hrs after treatment; type: functional, organism-based; conditions: in the assay text read “administered 5 days after CFA injection” for “administered for 5 days”
In short: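 Six-week-old male Sprague Dawley rats received 150 µL CFA into the plantar surface of the right hind paw; sham rats got liquid paraffin instead. Five days after injection, a single oral dose of 1, 3 or 10 mg/kg was given, with 0.5% methylcellulose as vehicle. Ipsilateral tactile allodynia was scored blinded with von Frey filaments 4 h post-dose. Mean and SE, 8–10 rats.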

Rattus norvegicus [8] = assay: Analgesic activity in po dosed Sprague-Dawley rat sciatic nerve injury-induced neuropathic pain model assessed as attenuation of tactile allodynia administered for 7 days measured 2 hrs after treatment; type: functional, organism-based; conditions: in the assay text read “administered 7 days after nerve injury” for “administered for 7 days”
In short: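 Seven-week-old male Sprague Dawley rats under pentobarbital had the right common peroneal nerve tightly ligated with 4-0 silk and transected distally; in sham rats the nerve was exposed only. Seven days later, rats got an oral dose of 1, 3 or 10 mg/kg or 0.5% methylcellulose vehicle. Ipsilateral tactile allodynia was scored blinded with von Frey filaments 2 h post-dose. Mean and SE, 8 rats.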

[9] = Ratio of drug level in brain to plasma in rat at 3 mg/kg, po; type: ADME, organism-based; set-up: dose 3 mg/kg, route oral; conditions: read-out: BPR
In short: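 Rats were dosed orally at 0.03, 0.3 or 3 mg/kg as a suspension in 0.5% methylcellulose. Compound levels in plasma and brain were quantified by LC/MS/MS. Cmax, Tmax and AUC are means of n = 3.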

[10] = target: T3, Fatty-acid amide hydrolase 1 (Homo sapiens) (UniProt O00519); assay: Irreversible inhibition of FAAH (unknown origin) using AMCAA as substrate at 10 nM by fluorescence assay; conditions: TDE = time-dependent effect
T3 sequence (whole entry): T2 sequence (O00519 whole entry)

## O=C(Nc1cccnn1)N1CCN(c2nccc(-c3cc(F)cc(F)c3)n2)CC1
[1]
  IC50: 0.34 nM
Mus musculus
  inhibition in vivo at 10 mg/kg: 0.9%
[2]
  solubility: 0.1 µg/mL (≈ 0.252 µM)
[3]
  IC50: 0.08 nM

## CCCCC/C=C\C/C=C\C/C=C\C/C=C\CCCC(=O)NCCO [ANANDAMIDE]
Brain [4]
  AUC: 311.6 ng·h/g
Brain [5]
  AUC: 232.9 ng·h/g
Brain [6]
  AUC: 64.3 ng·h/g

## O=C(Nc1cccnn1)N1CCN(c2nccc(-c3ccc(F)cc3F)n2)CC1
[1]
  IC50: 0.43 nM
[2]
  solubility: 0.85 µg/mL (≈ 2.14 µM)
[3]
  IC50: 1.1 nM

## O=C(Nc1cccnn1)N1CCN(c2ccnc(-c3ccc(F)cc3F)n2)CC1
[1]
  IC50: 34 nM
[2]
  solubility: 52 µg/mL (≈ 131 µM)
[3]
  IC50: 23 nM

## O=C(Nc1cccnn1)N1CCN(c2nccc(-c3cccc(F)c3F)n2)CC1
[1]
  IC50: 1.2 nM
Mus musculus
  inhibition in vivo at 10 mg/kg: 18.9%
[2]
  solubility: 0.16 µg/mL (≈ 0.403 µM)
[3]
  IC50: 0.072 nM

## O=C(Nc1cccnn1)N1CCN(c2cncc(-c3ccc(F)cc3F)c2)CC1
[1]
  IC50: 74 nM
[3]
  IC50: 140 nM

## O=C(Nc1cccnn1)N1CCN(c2cc(-c3ccc(F)cc3F)ccn2)CC1
[1]
  IC50: 4.3 nM
[3]
  IC50: 2.2 nM

## O=C(Nc1cccnn1)N1CCN(c2cc(-c3ccc(F)cc3F)ncn2)CC1
[1]
  IC50: 1.7 nM
[3]
  IC50: 1.5 nM

## O=C(Nc1cccnn1)N1CCN(c2nccc(-c3ccc(F)c(F)c3)n2)CC1
Rattus norvegicus [7]
  Activity: Dose-dependent effect
Rattus norvegicus [8]
  Activity: Dose-dependent effect
[1]
  IC50: 0.28 nM
Mus musculus
  inhibition in vivo at 10 mg/kg: 34.7%
[2]
  solubility: 3.1 µg/mL (≈ 7.8 µM)
[3]
  IC50: 0.72 nM
[9]
  Kp: 2
[10]
  inhibition: tde
Brain [4]
  AUC: 15955 ng·h/g
Brain [5]
  AUC: 898 ng·h/g
Brain [6]
  AUC: 0 ng·h/g

## O=C(Nc1cccnn1)N1CCN(c2cccc(-c3ccc(F)cc3F)n2)CC1
[1]
  IC50: 13 nM
[3]
  IC50: 36 nM

## O=C(Nc1cccnn1)N1CCN(c2ccnc(-c3ccc(F)cc3F)c2)CC1
[1]
  IC50: 12 nM
[3]
  IC50: 28 nM

## O=C(Nc1cccnn1)N1CCN(c2nccc(-c3cc(F)ccc3F)n2)CC1
[1]
  IC50: 0.17 nM
Mus musculus
  inhibition in vivo at 10 mg/kg: 2.2%
[2]
  solubility: < 0.06 µg/mL
[3]
  IC50: 0.025 nM
